Results on 14 compounds are retold here after ChEMBL document CHEMBL5376019, “Design, synthesis and evaluation of 2-phenylpyrimidine derivatives as novel antifungal agents targeting CYP51” (RSC Med Chem, 2024).

SMILES strings stand for the structures. ≈ marks a conversion by molar mass, not a printed value.

What all share (type): functional
In one assay the test system is Candida parapsilosis. Briefly: Antifungal activity against Candida parapsilosis GIM 2.190 assessed as fungal growth inhibition. To be noted: Lodderomyces parapsilosis. Put shortly: (§1)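 Broth microdilution per NCCLS M27-A3, with fluconazole as positive control. Assay medium was RPMI 1640 buffered with MOPS. Inocula were diluted to 1–5 × 10^3 CFU mL−1 and seeded in 96-well plates. Compounds were dissolved in DMSO and serially diluted in the growth medium. MIC was the read-out.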

The subject of another assay is Candida tropicalis. Briefly: Antifungal activity against Candida tropicalis CGMCC 2.3739 assessed as fungal growth inhibition. Put shortly: as §1
The test system of a further assay is Pichia kudriavzevii. Briefly: Antifungal activity against Pichia kudriavzevii GIM 2.1 assessed as fungal growth inhibition. Put shortly: as §1
For a further assay, the system named is Cryptococcus neoformans. Briefly: Antifungal activity against Cryptococcus neoformans CGMCC 2.3161 assessed as fungal growth inhibition. An outline of the steps: as §1
The test system of the next assay is Nakaseomyces glabratus. Briefly: Antifungal activity against clinical isolate Candida glabrata assessed as fungal growth inhibition. An outline of the steps:
as §1

Assay [1] deals with Candida albicans. Put plainly: Antifungal activity against Candida albicans ATCC SC5314 assessed as fungal growth inhibition. An outline of the steps: as §1
Assay [2] deals with Candida albicans. Put plainly: Antifungal activity against Candida albicans CPCC400616 assessed as fungal growth inhibition. An outline of the steps: as §1

On to `O=C(NC(Cn1ccnc1)C(=O)c1ccccc1)c1ccc(-c2ncccn2)cc1` (racemic), for which the MIC with Candida parapsilosis, in the assay on Candida tropicalis, with Pichia kudriavzevii, with Cryptococcus neoformans, in the assay on Nakaseomyces glabratus and with Candida albicans [1] was over 64 µg/mL each time. In addition, the MIC (usually the smallest concentration in the dilution series that meets the test's criterion for growth inhibition) in the assay with Candida albicans [2] was over 64 µg/mL.
With `CC(C)c1cccc(-c2ncc(C(=O)NC(Cn3ccnc3)C(=O)c3ccccc3)cn2)c1` (racemic), the MIC in the assay with Candida parapsilosis, with Candida tropicalis, in the assay with Pichia kudriavzevii, with Cryptococcus neoformans, in the assay with Nakaseomyces glabratus and in the assay on Candida albicans [1] was over 64 µg/mL throughout. The MIC in the assay with Candida albicans [2] was over 64 µg/mL.
On to `O=C(NC(Cn1ccnc1)C(=O)c1ccccc1)c1cnc(-c2ccc(Cl)cc2)nc1` (racemic), for which the MIC is over 64 µg/mL in the assay on Candida parapsilosis; 4 µg/mL (≈ 9.26 µM) in the assay on Candida tropicalis; over 64 µg/mL in the assay with Pichia kudriavzevii; over 64 µg/mL in the assay with Cryptococcus neoformans; over 64 µg/mL in the assay on Nakaseomyces glabratus; 8 µg/mL (≈ 18.5 µM) in the assay with Candida albicans [1]. Besides, in the assay with Candida albicans [2], the MIC stood at 16 µg/mL (≈ 37 µM).
On to `CC(C)c1ccc(-c2ncc(C(=O)NC(Cn3ccnc3)C(=O)c3ccccc3)cn2)cc1` (racemic), for which the MIC in the assay on Candida parapsilosis, in the assay with Candida tropicalis, in the assay on Pichia kudriavzevii, with Cryptococcus neoformans, with Nakaseomyces glabratus and in the assay with Candida albicans [1] was over 64 µg/mL in each case. In addition, the MIC in the assay with Candida albicans [2] was over 64 µg/mL.
For the compound `OC(Cn1cncn1)(Cn1cncn1)c1ccc(F)cc1F` [FLUCONAZOLE], the MIC worked out at 2 µg/mL (≈ 6.53 µM) in the assay on Candida parapsilosis; 0.5 µg/mL (≈ 1.63 µM) in the assay with Candida tropicalis; 8 µg/mL (≈ 26.1 µM) with Pichia kudriavzevii; 4 µg/mL (≈ 13.1 µM) with Cryptococcus neoformans; 4 µg/mL (≈ 13.1 µM) in the assay with Nakaseomyces glabratus; 0.5 µg/mL (≈ 1.63 µM) in the assay on Candida albicans [1]. For the same compound, the MIC with Candida albicans [2] stood at 1 µg/mL (≈ 3.27 µM).
For `N#Cc1ccc(-c2ncc(C(=O)NC(Cn3ccnc3)C(=O)c3ccccc3)cn2)cc1` (racemic), the MIC is over 64 µg/mL in the assay on Candida parapsilosis; over 64 µg/mL with Candida tropicalis; over 64 µg/mL with Pichia kudriavzevii; over 64 µg/mL with Cryptococcus neoformans; over 64 µg/mL in the assay with Nakaseomyces glabratus; 4 µg/mL (≈ 9.47 µM) in the assay on Candida albicans [1]. Moreover, in the assay with Candida albicans [2], the MIC is over 64 µg/mL.
In the case of `CC(C)(C)c1ccc(-c2ncc(C(=O)NC(Cn3ccnc3)C(=O)c3ccccc3)cn2)cc1` (racemic), the MIC with Candida parapsilosis, in the assay on Candida tropicalis, with Pichia kudriavzevii, with Cryptococcus neoformans, with Nakaseomyces glabratus and with Candida albicans [1] was over 64 µg/mL each time. The MIC with Candida albicans [2] is over 64 µg/mL.
As to `O=C(NC(Cn1ccnc1)C(=O)c1ccc(I)cc1)c1cnc(-c2cccc(F)c2)nc1` (racemic), the MIC in the assay with Candida parapsilosis is over 64 µg/mL; with Candida tropicalis, over 64 µg/mL; with Pichia kudriavzevii, over 64 µg/mL; in the assay on Cryptococcus neoformans, over 64 µg/mL; in the assay with Nakaseomyces glabratus, over 64 µg/mL; in the assay with Candida albicans [1] it was 1 µg/mL (≈ 1.85 µM). Also, the MIC in the assay on Candida albicans [2] came to 32 µg/mL (≈ 59.1 µM).
With `O=C(NC(Cn1ccnc1)C(=O)c1ccccc1)c1cnc(-c2cccc(F)c2)nc1` (racemic), the MIC in the assay on Candida parapsilosis worked out at 16 µg/mL (≈ 38.5 µM); in the assay on Candida tropicalis, 4 µg/mL (≈ 9.63 µM); in the assay on Pichia kudriavzevii, 32 µg/mL (≈ 77 µM); in the assay on Cryptococcus neoformans it was 32 µg/mL (≈ 77 µM); in the assay with Nakaseomyces glabratus, 32 µg/mL (≈ 77 µM); with Candida albicans [1], 2 µg/mL (≈ 4.81 µM). For the same compound, the MIC in the assay with Candida albicans [2] was 8 µg/mL (≈ 19.3 µM).
Take `COc1ccc(-c2ncc(C(=O)NC(Cn3ccnc3)C(=O)c3ccccc3)cn2)cc1` (racemic): the MIC in the assay on Candida parapsilosis, with Candida tropicalis, in the assay on Pichia kudriavzevii, with Cryptococcus neoformans, in the assay with Nakaseomyces glabratus and with Candida albicans [1] was over 64 µg/mL throughout. For the same compound, the MIC in the assay on Candida albicans [2] is over 64 µg/mL.
As for `O=C(NC(Cn1ccnc1)C(=O)c1ccccc1)c1ccc(-c2cccnc2)cc1` (racemic), the MIC was over 64 µg/mL with Candida parapsilosis; over 64 µg/mL with Candida tropicalis; over 64 µg/mL with Pichia kudriavzevii; over 64 µg/mL in the assay with Cryptococcus neoformans; over 64 µg/mL with Nakaseomyces glabratus; 8 µg/mL (≈ 20.2 µM) in the assay with Candida albicans [1]. Besides, the MIC with Candida albicans [2] worked out at 32 µg/mL (≈ 80.7 µM).
`O=C(NC(Cn1ccnc1)C(=O)c1ccccc1)c1cnc(-c2cccc(Cl)c2)nc1` (racemic): the MIC in the assay with Candida parapsilosis, in the assay on Candida tropicalis, with Pichia kudriavzevii, in the assay on Cryptococcus neoformans, in the assay on Nakaseomyces glabratus and in the assay with Candida albicans [1] was over 64 µg/mL in each case. Also, the MIC in the assay on Candida albicans [2] was over 64 µg/mL.
`O=C(NC(Cn1ccnc1)C(=O)c1ccccc1)c1cnc(-c2cccc(C(F)(F)F)c2)nc1` (racemic): the MIC with Candida parapsilosis, in the assay with Candida tropicalis, in the assay on Pichia kudriavzevii, with Cryptococcus neoformans, with Nakaseomyces glabratus and in the assay on Candida albicans [1] was over 64 µg/mL in each case. For the same compound, the MIC with Candida albicans [2] is over 64 µg/mL.
For the compound `O=C(NC(Cn1ccnc1)C(=O)c1ccccc1)c1noc2c1CCc1ccccc1-2` (centres undefined), the MIC stood at 4 µg/mL (≈ 9.7 µM) in the assay with Candida tropicalis, 8 µg/mL (≈ 19.4 µM) in the assay with Candida albicans [1] and 8 µg/mL (≈ 19.4 µM) in the assay with Candida albicans [2].
